Laboratory results: ChEMBL document CHEMBL4414551, “Design, Synthesis, and Biological Evaluation of Substituted 4,6-Dihydrospiro[[1,2,3]triazolo[4,5-b]pyridine-7,3'-indoline]-2',5(3H)-dione Analogues as Potent NS4B Inhibitors for the Treatment of Dengue Virus Infection” (J Med Chem, 2019)
Active and inactive are the calls of the source. The rule behind the calls is not given here.

Tests used:
[1] = tested on: dengue virus type 2; experiment: (§1) Antiviral activity against NS3 T606A mutant and NS4B V63L mutant containing Dengue virus 2 isolate P12-VI infected in human HuH7 cells using viral isolates selected by serial passaging in presence of (R)-5'-Chloro-3-((S)-1-(4-chlorophenyl)ethyl)-1'-(2-(dimethylamino)ethyl)-4,6-dihydrospiro[[1,2,3]triazolo[4,5-b]-pyridine-7,3'-indoline]-2',5(3H)-dione incubated for 3 days by viral reduction assay; format: functional, organism-based; conditions: Huh-7
[2] = tested on: dengue virus type 2; experiment: as §1, with “Resistance index, ratio of EC50 for antiviral” for “Antiviral”, “assay to EC50 for antiviral activity against Dengue virus 2 isolate P0 infected in human HuH7 cells incubated for 3 days by viral reduction assay” for “assay”; format: functional
[3] = Oral bioavailability n Sprague-Dawley rat at 20 mg/kg measured up to 24 hrs by LC-MS/MS analysis; format: ADME, organism-based; conditions: in vivo
Summary of the method: (§2)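 Male SD rats, n = 3, fasted 12 h, given 20 mg/kg orally. Comparison arm given 10 mg/kg as an iv bolus, n = 3. Both formulated in DMSO:20% HP-β-CD in saline (1:9). Plasma sampled from 15 min (5 min iv) to 24 h. Analysed by LC-MS/MS against an 8-point standard curve with 6 QCs. Parameters derived by non-compartmental analysis.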

[4] = tested on: dengue virus type 2; experiment: Antiviral activity against Dengue virus 2 D2Y98P infected in A129 mouse model of dengue viremia assessed as reduction in viral loads in sera at 100 mg/kg, po BID for 3 days measured day 3 postinfection by viral plaque assay relative to control; format: functional
Summary of the method: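 A129 mice (IFN-α/β receptor knockout), 3 weeks old, n = 6 per group; DENV-2 D2Y98P stock grown in BHK-21 cells, 100 µL at 10⁷ PFU/ml given subcutaneously. Oral dosing started immediately, twice daily for 3 days, as a suspension in 2.5% DMSO, 50% PEG-400 and 47.5% DPBS, or vehicle alone. Retro-orbital bleed on day 3 p.i.; plasma viremia measured by plaque assay; unpaired parametric test.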

[5] = tested on: dengue virus type 2; experiment: Antiviral activity against Dengue virus 2 NGC infected in human HuH7 replicon cells expressing Renilla luciferase and neomycin-resistance genes assessed as reduction in viral replication incubated for 48 hrs by luciferase reporter replicon-based assay; format: functional, organism-based; conditions: Huh-7, 48 h
Summary of the method: (§3)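 Huh7 cells stably carrying a Renilla luciferase/neomycin-resistance replicon (DENV-1 WestPac, DENV-2 NGC, DENV-3 D3MY05-34640 or DENV-4 D4MY01-22713). Cells seeded at 10k per well and incubated overnight at 37 °C, 5% CO2. Then exposed to 2-fold serial compound dilutions for 48 h, in duplicate. Luciferase read with a live-cell substrate. EC50 from four-parameter logistic fit.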

[6] = Clearance in Sprague-Dawley rat at 20 mg/kg, po measured up to 24 hrs by LC-MS/MS analysis; format: ADME, organism-based; conditions: in vivo
Summary of the method: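 Male SD rats, N = 3, fasted 12 h; oral 20 mg/kg (alongside a 10 mg/kg i.v. bolus arm) formulated as DMSO solution : 20% HP-β-CD in saline = 1:9. Plasma sampled at 15 min, 30 min, 1, 2, 4, 8 and 24 h. Levels measured by LC-MS/MS against an 8-point standard curve with 6 QCs; parameters from non-compartmental analysis.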

[7] = tested on: dengue virus type 4; experiment: Antiviral activity against Dengue virus 4 D4MY01-22713 infected in human HuH7 replicon cells expressing Renilla luciferase and neomycin-resistance genes assessed as reduction in viral replication incubated for 48 hrs by luciferase reporter replicon-based assay; format: functional, organism-based; conditions: D4MY01-22713, Huh-7, 48 h; summary of the method: as §3
[8] = tested on: dengue virus type 2; experiment: Antiviral activity against Dengue virus 2 D2Y98P infected in human HuH7 cells incubated for 48 hrs by viral titer reduction assay; format: functional, organism-based; conditions: Huh-7, 48 h
Summary of the method: (§4)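 Huh7 cells seeded the day before, then infected with DENV-2 NGC or D2Y98P at MOI 0.3 in the presence of 2-fold serial compound dilutions, in triplicate. After 48 h at 37 °C, infectious virus in the culture fluid was titrated by plaque assay. EC50 from four-parameter logistic fit.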

[9] = tested on: dengue virus type 1; experiment: Antiviral activity against Dengue virus 1 WestPac infected in human HuH7 replicon cells expressing Renilla luciferase and neomycin-resistance genes assessed as reduction in viral replication incubated for 48 hrs by luciferase reporter replicon-based assay; format: functional, organism-based; conditions: Huh-7, 48 h; summary of the method: as §3
[10] = Tmax in Sprague-Dawley rat at 20 mg/kg, po measured up to 24 hrs by LC-MS/MS analysis; format: ADME, organism-based; conditions: in vivo; summary of the method: as §2
[11] = tested on: dengue virus type 2; experiment: Antiviral activity against Dengue virus 2 isolate P0 infected in human HuH7 cells incubated for 3 days by viral reduction assay; format: functional, organism-based; conditions: isolate P0, Huh-7, 72 h
[12] = tested on: dengue virus type 2; experiment: Antiviral activity against Dengue virus 2 NGC infected in human HuH7 cells incubated for 48 hrs by viral titer reduction assay; format: functional, organism-based; conditions: Huh-7, 48 h; summary of the method: as §4
[13] = tested on: dengue virus type 2; experiment: Antiviral activity against Dengue virus 2 D2Y98P infected in A129 mouse model of dengue viremia assessed as reduction in viral morbidity by measuring body weight at 100 mg/kg, po BID for 3 days measured day 3 postinfection by viral plaque assay relative to control; format: functional, organism-based
[14] = tested on: dengue virus type 3; experiment: Antiviral activity against Dengue virus 3 D3MY05-34640 infected in human HuH7 replicon cells expressing Renilla luciferase and neomycin-resistance genes assessed as reduction in viral replication incubated for 48 hrs by luciferase reporter replicon-based assay; format: functional, organism-based; conditions: D3MY05-34640, Huh-7, 48 h; summary of the method: as §3
[15] = Cytotoxicity in human HuH7 replicon cells infected with Dengue virus 2 NGC assessed as reduction in cell viability incubated for 48 hrs by Cell-titer-Glo reagent based assay; parameters: species or system Huh-7
Summary of the method: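 Huh7 cells or Huh7 replicon cells plated, then held at 37 °C with 5% CO₂ overnight. Exposed to 2-fold serial compound dilutions for 48 h, in duplicate. Viability read with CellTiter-Glo and normalized to 0.45% DMSO wells set at 100%. CC50 from four-parameter logistic fit.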

CC(C)CCN1C(=O)[C@]2(CC(=O)Nc3c2nnn3[C@@H](C)c2ccc(Cl)cc2)c2cc(Cl)ccc21
EC50 [1]: 1960 nM
Ratio EC50 [2]: 16
bioavailability [3]: 30%
log reduction [4]: 2.4
EC50 [5]: 160 nM
CL/F [6]: 59.5 mL/min/kg
EC50 [7]: > 5000 nM
EC50 [8]: 130 nM
EC50 [9]: 780 nM
Tmax [10]: 1 h
EC50 [11]: 123 nM
EC50 [12]: 100 to 108 nM
Activity [13]: Active
EC50 [14]: 35 nM
CC50 at 48 h [15]: > 10000 nM
